Assay results taken from ChEMBL document CHEMBL1165950, “Design and synthesis of new potent anticancer pyrazoles with high FLT3 kinase inhibitory selectivity” (Bioorg Med Chem, 2010).

Key:
Format in all cases: functional
[1] = system: NCI-H226; experiment: Cytotoxicity against human NCI-H226 cells assessed as cell growth at 10 uM; conditions: read-out: Activity
Method in brief: (§1)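 NCI-60 screen: cells grown in RPMI 1640 with 5% FBS and 2 mM L-glutamine, plated at 5000–40,000 cells/well according to doubling time, and preincubated 24 h at 37 °C, 5% CO2. The single 10 µM dose (DMSO stock) was added, then incubated 48 h. Cells were TCA-fixed and stained with 0.4% SRB, read at 515 nm, and growth % calculated against time-zero and control plates.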

[2] = system: SR; experiment: Cytotoxicity against human SR cells assessed as cell growth at 10 uM; conditions: read-out: Activity; method in brief: as §1
[3] = system: OVCAR-8; experiment: Cytotoxicity against human OVCAR8 cells assessed as cell growth at 10 uM; conditions: read-out: Activity; method in brief: as §1
[4] = system: SF-539; experiment: Cytotoxicity against human SF539 cells assessed as cell growth at 10 uM; conditions: read-out: Activity; method in brief: as §1
[5] = system: NCI/ADR-RES; experiment: Cytotoxicity against human NCI/ADR-RES cells assessed as cell growth at 10 uM; conditions: read-out: Activity; method in brief: as §1
[6] = system: A549; experiment: Cytotoxicity against human A549 cells assessed as cell growth at 10 uM; conditions: read-out: Activity
Method in brief: (§2)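 Single-dose NCI-60 screen at 10 µM. Cells were grown in RPMI 1640 with 5% FBS and 2 mM L-glutamine, then treated for 48 h at 37 °C. Protein was measured by SRB staining with absorbance at 515 nm. Percentage growth was recorded, and inhibition percentage was calculated as 100 minus growth percentage.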

[7] = system: KM12; experiment: Cytotoxicity against human KM12 cells assessed as cell growth at 10 uM; conditions: read-out: Activity; method in brief: as §1
[8] = system: HOP-62; experiment: Cytotoxicity against human HOP62 cells assessed as cell growth at 10 uM; conditions: read-out: Activity; method in brief: as §2
[9] = system: NCI-H23; experiment: Cytotoxicity against human NCI-H23 cells assessed as cell growth at 10 uM; conditions: read-out: Activity; method in brief: as §1
[10] = system: HCT-15; experiment: Cytotoxicity against human HCT15 cells assessed as cell growth at 10 uM; conditions: read-out: Activity; method in brief: as §2
[11] = Growth inhibition of human NCI60 cells at 10 uM after 48 hrs by sulforhodamine B assay relative to control; conditions: NCI60, 48 h, read-out: GI
Method in brief: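 Single-dose NCI screen at 10 µM across the 60-line panel, 48 h exposure at 37 °C after a 24 h preincubation. Adherent cells were fixed with cold TCA and stained with 0.4% SRB, and absorbance was read at 515 nm. Inhibition % was taken as 100 minus growth %, and the mean across all lines was reported.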

[12] = system: CAKI-1; experiment: Cytotoxicity against human Caki1 cells assessed as cell growth at 10 uM; conditions: read-out: Activity; method in brief: as §2
[13] = system: OVCAR-5; experiment: Cytotoxicity against human OVCAR5 cells assessed as cell growth at 10 uM; conditions: read-out: Activity; method in brief: as §1
[14] = Cytotoxicity against human […] cells assessed as cell growth at 10 uM; conditions: read-out: Activity; method in brief: as §1
[15] = system: COLO 205; experiment: Cytotoxicity against human COLO205 cells assessed as cell growth at 10 uM; conditions: read-out: Activity; method in brief: as §2
[16] = system: RXF 393; experiment: Cytotoxicity against human RXF393 cells assessed as cell growth at 10 uM; conditions: read-out: Activity; method in brief: as §1
[17] = system: UACC-257; experiment: Cytotoxicity against human UACC257 cells assessed as cell growth at 10 uM; conditions: read-out: Activity; method in brief: as §1
[18] = system: SF-295; experiment: Cytotoxicity against human SF295 cells assessed as cell growth at 10 uM; conditions: read-out: Activity; method in brief: as §1
[19] = system: SK-MEL-28; experiment: Cytotoxicity against human SK-MEL-28 cells assessed as cell growth at 10 uM; conditions: read-out: Activity; method in brief: as §1
[20] = system: CCRF-CEM; experiment: Cytotoxicity against human CCRF-CEM cells assessed as cell growth at 10 uM; conditions: read-out: Activity; method in brief: as §2
[21] = system: A498; experiment: Cytotoxicity against human A498 cells assessed as cell growth at 10 uM; conditions: read-out: Activity; method in brief: as §2
[22] = system: HL-60(TB); experiment: Cytotoxicity against human HL-60(TB) cells assessed as cell growth at 10 uM; conditions: read-out: Activity
Method in brief: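 NCI 60-cell panel screen at a single concentration of 10 µM. Cells are grown in RPMI 1640 with 5% FBS and 2 mM L-glutamine and read by SRB protein staining at 515 nm. Percent growth is measured relative to time-zero and untreated controls; inhibition % is 100 minus growth %.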

[23] = system: ACHN; experiment: Cytotoxicity against human ACHN cells assessed as cell growth at 10 uM; conditions: read-out: Activity; method in brief: as §2
[24] = system: MDA-MB-468; experiment: Cytotoxicity against human MDA-MB-468 cells assessed as cell growth at 10 uM; conditions: read-out: Activity; method in brief: as §1
[25] = system: HCT-116; experiment: Cytotoxicity against human HCT116 cells assessed as cell growth at 10 uM; conditions: read-out: Activity; method in brief: as §2
[26] = system: K562; experiment: Cytotoxicity against human K562 cells assessed as cell growth at 10 uM; conditions: read-out: Activity; method in brief: as §2
[27] = system: SW-620; experiment: Cytotoxicity against human SW620 cells assessed as cell growth at 10 uM; conditions: read-out: Activity; method in brief: as §1
[28] = system: T47D; experiment: Cytotoxicity against human T47D cells assessed as cell growth at 10 uM; conditions: read-out: Activity; method in brief: as §1
[29] = system: SF-268; experiment: Cytotoxicity against human SF268 cells assessed as cell growth at 10 uM; conditions: read-out: Activity; method in brief: as §1
[30] = system: EKVX; experiment: Cytotoxicity against human EKVX cells assessed as cell growth at 10 uM; conditions: read-out: Activity; method in brief: as §2

COc1cc(C)cc(-c2nn(CC#N)cc2-c2ccnc(-c3ccc(C(C)=O)cc3)c2)c1
growth at 10 µM [1]: 78.3%
growth at 10 µM [2]: 78.4%
growth at 10 µM [3]: 80.6%
growth at 10 µM [4]: 81.9%
growth at 10 µM [5]: 73.8%
growth at 10 µM [6]: 67.1%
growth at 10 µM [7]: 87.9%
growth at 10 µM [8]: 94.4%
growth at 10 µM [9]: 78.9%
growth at 10 µM [10]: 68.7%
inhibition of growth at 10 µM [11]: 18.2%
growth at 10 µM [12]: 87.2%
growth at 10 µM [13]: 108%
growth at 10 µM [14]: 82.9%
growth at 10 µM [15]: 66.8%
growth at 10 µM [16]: 78.9%
growth at 10 µM [17]: 82.7%
growth at 10 µM [18]: 103%
growth at 10 µM [19]: 75.4%
growth at 10 µM [20]: 92.6%
growth at 10 µM [21]: 93%
growth at 10 µM [22]: 98.3%
growth at 10 µM [23]: 73.8%
growth at 10 µM [24]: 11.3%
growth at 10 µM [25]: 76.6%
growth at 10 µM [26]: 70.6%
growth at 10 µM [27]: 94.7%
growth at 10 µM [28]: 33.5%
growth at 10 µM [29]: 110%
growth at 10 µM [30]: 104%
